Experimental data taken from ChEMBL document CHEMBL2396655, “Design, synthesis, and biological evaluation of (E)-N-aryl-2-arylethenesulfonamide analogues as potent and orally bioavailable microtubule-targeted anticancer agents” (J Med Chem, 2013).

Assays:
K562 = test: Cytotoxicity against human K562 cells after 96 hrs by trypan blue exclusion assay; type: functional, cell-based; conditions: for IC50: K562, 96 h
Outline: (§1)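 Cells were grown in DMEM or RPMI with 10% FBS and plated at 2.5×10⁴ cells/well in 12-well dishes. Compounds were added 24 h later at various concentrations. After 96 h, viable cells were counted by trypan blue exclusion from duplicate wells. Results are the mean of two independent experiments.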

DU-145 = test: Cytotoxicity against human DU145 cells after 96 hrs by trypan blue exclusion assay; type: functional, cell-based; conditions: for IC50: DU-145, 96 h; outline: as §1

Compound | Activity (K562) | IC50 (K562) | Activity (DU-145) | IC50 (DU-145)
COC(=O)C(Nc1cc(NS(=O)(=O)/C=C/c2c(OC)cc(OC)cc2OC)ccc1OC)c1ccc(Br)cc1 (configuration not stated) | Dose-dependent effect | 1 µM | Dose-dependent effect | 7.5 µM
COc1ccc(NS(=O)(=O)/C=C/c2c(OC)cc(O)cc2OC)cc1 | Dose-dependent effect | 10 µM | Dose-dependent effect | 10 µM
COc1cc(OC)c(/C=C/S(=O)(=O)Nc2ccc(OC)c(OP(=O)(O)O)c2)c(OC)c1 | Dose-dependent effect | 0.0075 µM | Dose-dependent effect | 0.04 µM
COc1ccc(NS(=O)(=O)/C=C/c2c(OC)cc(OCCCC(=O)O)cc2OC)cc1O | Dose-dependent effect | 10 µM | Dose-dependent effect | 10 µM
COc1cc(OC)c(/C=C/S(=O)(=O)Nc2ccc(OC)c(OC(=O)C(C)(C)C3=C(C)C(=O)C=C(C)C3=O)c2)c(OC)c1 | Dose-dependent effect | 0.008 µM | Dose-dependent effect | 0.009 µM
COc1ccc(/C=C/S(=O)(=O)Nc2c(F)c(F)c(F)c(F)c2F)cc1[N+](=O)[O-] | Dose-dependent effect | 75 µM | Dose-dependent effect | 100 µM
COc1ccc(NS(=O)(=O)/C=C/c2cc(OC)c(OC)c(OC)c2)cc1N | Dose-dependent effect | 15 µM | Dose-dependent effect | 35 µM
O=S(=O)(/C=C/c1ccccc1)Nc1ccccc1 | Dose-dependent effect | 10 µM | Dose-dependent effect | 10 µM
COc1cc(OC)c(/C=C/S(=O)(=O)Nc2ccc(F)c(N)c2)c(OC)c1 | Dose-dependent effect | 5 µM | Dose-dependent effect | 10 µM
COc1ccc(NS(=O)(=O)/C=C/c2c(F)c(F)c(F)c(F)c2F)cc1N | Dose-dependent effect | 75 µM | Dose-dependent effect | 75 µM
COC(=O)C(C)(C)Nc1cc(NS(=O)(=O)/C=C/c2c(OC)cc(OC)cc2OC)ccc1OC | Dose-dependent effect | 0.3 µM | Dose-dependent effect | 0.2 µM
COc1ccc(NS(=O)(=O)/C=C/c2c(OC)cccc2OC)cc1 | Dose-dependent effect | 5 µM | Dose-dependent effect | 0.375 µM
COc1cc(OC)c(/C=C/S(=O)(=O)Nc2ccc(OC)c([N+](=O)[O-])c2)c(OC)c1 | Dose-dependent effect | 1 µM | Dose-dependent effect | 2.5 µM
COC(=O)C(C)Nc1cc(NS(=O)(=O)/C=C/c2c(OC)cc(OC)cc2OC)ccc1OC (configuration not stated) | Dose-dependent effect | 0.3 µM | Dose-dependent effect | 0.1 µM
COc1ccc(NS(=O)(=O)/C=C/c2cc(OC)c(OC)c(OC)c2)cc1[N+](=O)[O-] | Dose-dependent effect | 75 µM | Dose-dependent effect | 75 µM
COC(=O)C(Nc1cc(NS(=O)(=O)/C=C/c2c(OC)cc(OC)cc2OC)ccc1OC)c1ccccc1 (configuration not stated) | Dose-dependent effect | 2.5 µM | Dose-dependent effect | 2.5 µM
COc1ccc(NS(=O)(=O)/C=C/c2cc(OC)c(OC)c(OC)c2)cc1 | Dose-dependent effect | 35 µM | Dose-dependent effect | 35 µM
COc1cc(OC)c(/C=C/S(=O)(=O)Nc2ccc(OC)c(F)c2)c(OC)c1 | Dose-dependent effect | 0.075 µM | Dose-dependent effect | 0.2 µM
